Measured values reported in ChEMBL document CHEMBL1136847, “Syntheses and potential anti-prostate cancer activities of ionone-based chalcones” (Bioorg Med Chem Lett, 2009).

Target: T1, Androgen receptor (Homo sapiens) (UniProt P10275)
T1 sequence (whole entry): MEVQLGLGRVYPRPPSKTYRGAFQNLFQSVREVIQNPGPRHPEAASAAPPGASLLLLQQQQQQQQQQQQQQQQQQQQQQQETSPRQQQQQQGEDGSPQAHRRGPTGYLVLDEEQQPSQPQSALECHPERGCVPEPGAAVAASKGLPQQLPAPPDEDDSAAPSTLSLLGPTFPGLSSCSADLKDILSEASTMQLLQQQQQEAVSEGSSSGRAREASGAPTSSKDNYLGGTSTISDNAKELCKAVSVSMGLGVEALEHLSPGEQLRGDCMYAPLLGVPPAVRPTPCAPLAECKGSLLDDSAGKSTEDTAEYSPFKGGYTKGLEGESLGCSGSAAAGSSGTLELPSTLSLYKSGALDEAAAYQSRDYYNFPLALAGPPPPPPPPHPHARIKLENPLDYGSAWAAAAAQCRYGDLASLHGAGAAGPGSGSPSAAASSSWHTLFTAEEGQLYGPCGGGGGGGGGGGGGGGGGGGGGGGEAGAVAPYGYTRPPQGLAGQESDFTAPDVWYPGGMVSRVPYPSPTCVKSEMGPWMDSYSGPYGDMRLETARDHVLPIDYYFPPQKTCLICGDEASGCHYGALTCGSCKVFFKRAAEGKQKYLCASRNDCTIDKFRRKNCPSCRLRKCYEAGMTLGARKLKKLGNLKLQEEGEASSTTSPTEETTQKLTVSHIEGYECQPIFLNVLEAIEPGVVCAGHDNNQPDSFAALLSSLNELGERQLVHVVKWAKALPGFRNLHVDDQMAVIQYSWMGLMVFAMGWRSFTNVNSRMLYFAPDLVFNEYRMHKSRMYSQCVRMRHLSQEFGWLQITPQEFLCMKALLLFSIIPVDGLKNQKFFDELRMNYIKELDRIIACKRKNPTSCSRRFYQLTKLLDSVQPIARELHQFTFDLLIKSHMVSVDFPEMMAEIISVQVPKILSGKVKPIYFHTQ
Experiment: Antagonist activity at wild type androgen receptor in human PC3 cells transiently transfected with pCMV-MMTV-Luc assessed as suppression of DHT-induced receptor transactivation
Type: functional, cell-based
Details: PC-3
In short: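 PC-3 cells seeded 24 h before co-transfection with MMTV-luciferase reporter (100 ng), the wild-type, T877A, W741C or H874Y AR plasmid (10 ng) and Renilla null luciferase (10 ng) using Lipofectamine 2000. Medium switched after 5 h to phenol red-free RPMI 1640 with 10% charcoal-stripped FBS. After 16 h, 0.1 nM DHT ± compound (0.1, 1.0 µM) for 24 h. Dual-luciferase read-out, Renilla-standardized, normalized to DHT alone (100%).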

CC1=C(/C=C/C(=O)/C=C/c2cccc(C(F)(F)F)c2)C(C)(C)CCC1O (stereo unspecified)
Activity: Dose-dependent effect
